These results are taken from ChEMBL document CHEMBL1133213, “Synthesis, molecular modeling and preliminary biological evaluation of 1-amino-3-phosphono-3-cyclopentene-1-carboxylic acid and 1-amino-3-phosphono-2-cyclopentene-1-carboxylic acid, two novel agonists of metabotropic glutamate receptors of group III” (Bioorg Med Chem Lett, 2000).

A value given as a limit tells only on which side of the number the result lay.

Experiment [1] deals with T1, Metabotropic glutamate receptor 4 (Homo sapiens, UniProt Q14833). As to the kind of experiment: Agonistic activity at Metabotropic glutamate receptor 4 expressed in mammalian cells by GTPgammaS binding assay. Format: cell-based. The procedure, abridged: (§1)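 [35S]-GTPγS binding to membranes prepared from CHO cells expressing human mGlu4a. Stimulation is normalised to that given by 1 mM L-Glu. Points are mean ± SEM of three determinations from one experiment.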

Experiment [2] addresses T2, Metabotropic glutamate receptor 2 (Homo sapiens, UniProt Q14416). As to the kind of experiment: Inhibitory concentration on Human mGlu2 receptor expressed in recombinant mammalian cells by GTPgammaS binding assay. The format is cell-based. The procedure, abridged:
(§2)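 [35S]-GTPγS binding assay in a CHO cell line expressing human mGlu2.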

The target in experiment [3] is T2, Metabotropic glutamate receptor 2. As to the kind of experiment: Agonistic activity on Human mGlu2 receptor expressed in recombinant mammalian cells by GTPgammaS binding assay. The format is cell-based. A digest of the protocol:
as §2
(In general: GTPγS is a poorly hydrolysed GTP analogue; its binding reports G protein activation.)

Experiment [4] deals with T1, Metabotropic glutamate receptor 4. Nature of the experiment: Inhibition of forskolin-stimulated cAMP accumulation in CHO cells expressing hmGlu4a. The format is functional, cell-based. On the technique in general: Cyclic AMP is a second messenger, typically raised through Gs and lowered through Gi signalling.
The target is the same in experiment [5]. Nature of the experiment: Inhibitory concentration on Human mGlu4 receptor expressed in recombinant mammalian cells by GTPgammaS binding assay. The format is cell-based.
The target is the same in experiment [6]. As to the kind of experiment: Agonistic activity on Human mGlu4a receptor expressed in recombinant mammalian cells by GTPgammaS binding assay; Partial agonist. Format: cell-based. The procedure, abridged:
as §1

For experiment [7] the target is unchanged. As to the kind of experiment: Inhibition of forskolin-stimulated cAMP accumulation in CHO cells expressing hmGlu4a; No full inhibition. The format is functional, cell-based.
Experiment [8] concerns the target T2, Metabotropic glutamate receptor 2. Nature of the experiment: Inhibitory concentration on Human Metabotropic glutamate receptor 2 expressed in recombinant mammalian cells by GTPgammaS binding assay. Format: cell-based. The procedure, abridged: as §2
For experiment [9], the target named is T1, Metabotropic glutamate receptor 4. As to the kind of experiment: Agonistic activity on Human mGlu4a receptor expressed in recombinant mammalian cells by GTPgammaS binding assay. Format: cell-based. The procedure, abridged: as §1
For experiment [10], the target named is T2, Metabotropic glutamate receptor 2. As to the kind of experiment: Agonistic activity on Human Metabotropic glutamate receptor 2 expressed in recombinant mammalian cells by GTPgammaS binding assay. Format: cell-based. The procedure, abridged: as §2

T2 sequence (Q14416 whole entry): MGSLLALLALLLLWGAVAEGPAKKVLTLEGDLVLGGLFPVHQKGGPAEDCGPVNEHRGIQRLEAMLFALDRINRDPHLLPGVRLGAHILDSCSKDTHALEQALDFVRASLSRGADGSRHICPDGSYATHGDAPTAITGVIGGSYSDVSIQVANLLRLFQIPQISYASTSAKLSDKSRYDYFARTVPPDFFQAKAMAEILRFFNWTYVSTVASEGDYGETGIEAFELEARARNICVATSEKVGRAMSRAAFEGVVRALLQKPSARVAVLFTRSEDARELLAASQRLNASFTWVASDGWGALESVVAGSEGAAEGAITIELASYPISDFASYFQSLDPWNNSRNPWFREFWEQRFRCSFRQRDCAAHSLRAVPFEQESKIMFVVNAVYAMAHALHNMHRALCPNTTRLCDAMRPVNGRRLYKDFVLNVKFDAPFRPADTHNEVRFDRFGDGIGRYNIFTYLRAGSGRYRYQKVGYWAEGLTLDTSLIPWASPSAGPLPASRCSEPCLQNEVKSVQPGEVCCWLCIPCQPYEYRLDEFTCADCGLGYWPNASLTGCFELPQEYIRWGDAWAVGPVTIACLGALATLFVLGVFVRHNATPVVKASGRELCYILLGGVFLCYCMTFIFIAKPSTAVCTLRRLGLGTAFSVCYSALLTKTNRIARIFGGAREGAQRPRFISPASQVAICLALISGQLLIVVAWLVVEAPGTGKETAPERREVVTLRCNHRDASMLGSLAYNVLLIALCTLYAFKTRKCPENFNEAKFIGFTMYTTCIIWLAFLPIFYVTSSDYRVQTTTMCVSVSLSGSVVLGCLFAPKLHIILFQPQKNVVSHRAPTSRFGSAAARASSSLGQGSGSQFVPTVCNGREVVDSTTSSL
T1 sequence (Q14833 whole entry): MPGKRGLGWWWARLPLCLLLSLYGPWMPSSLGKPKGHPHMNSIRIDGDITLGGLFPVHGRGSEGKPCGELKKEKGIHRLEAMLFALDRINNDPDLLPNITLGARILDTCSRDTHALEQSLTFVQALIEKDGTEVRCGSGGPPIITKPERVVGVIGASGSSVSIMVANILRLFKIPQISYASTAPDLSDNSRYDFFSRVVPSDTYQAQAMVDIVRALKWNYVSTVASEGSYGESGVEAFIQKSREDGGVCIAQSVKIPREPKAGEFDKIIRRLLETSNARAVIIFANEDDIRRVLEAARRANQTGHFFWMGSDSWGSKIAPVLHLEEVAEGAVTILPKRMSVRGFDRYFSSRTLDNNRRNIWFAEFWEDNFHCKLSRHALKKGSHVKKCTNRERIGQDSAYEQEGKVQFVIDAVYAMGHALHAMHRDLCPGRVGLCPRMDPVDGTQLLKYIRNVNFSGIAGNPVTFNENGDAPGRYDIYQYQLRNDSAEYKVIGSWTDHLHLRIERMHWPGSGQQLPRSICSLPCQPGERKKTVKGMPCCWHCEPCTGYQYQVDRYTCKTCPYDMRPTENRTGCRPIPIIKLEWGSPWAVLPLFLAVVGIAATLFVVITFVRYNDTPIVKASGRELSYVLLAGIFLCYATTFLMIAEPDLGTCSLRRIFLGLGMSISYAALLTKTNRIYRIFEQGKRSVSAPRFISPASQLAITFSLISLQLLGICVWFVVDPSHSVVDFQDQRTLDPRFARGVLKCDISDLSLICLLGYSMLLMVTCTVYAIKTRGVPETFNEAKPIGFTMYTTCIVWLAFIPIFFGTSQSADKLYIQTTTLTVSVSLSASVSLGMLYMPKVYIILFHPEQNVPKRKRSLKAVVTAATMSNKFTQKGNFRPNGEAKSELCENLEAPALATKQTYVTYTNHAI

As a reminder, the EC50 is the midpoint of the concentration-response curve. `NC(C(=O)O)c1ccc(P(=O)(O)O)cc1` (stereo unspecified) showed an EC50 in experiment [1] of 4.7 µM.

In experiment [1], `N[C@@]1(C(=O)O)C[C@H](C(=O)O)[C@H](C(=O)O)C1` registered an EC50 of 7 µM.

`N[C@]1(C(=O)O)C[C@H]1CP(=O)(O)O` yielded an EC50 in experiment [1] of 7.9 µM.

Consider `NC1(C(=O)O)C[C@@H](C(=O)O)[C@H](C(=O)O)C1`, for which the EC50 in [1] was 9 µM.

For orientation: IC50 means the concentration needed to halve the response being measured. As to `NC1(C(=O)O)C=C(P(=O)(O)O)CC1` (stereo unspecified), the results for the half-inhibitory concentration (IC50) in experiment [2], in experiment [4] and in experiment [5] were > 200 µM, > 100 µM and > 100 µM, respectively. The half-maximal effective concentration (EC50) was > 300 µM in experiment [3], > 30 µM in [4] and > 30 µM in experiment [6].

For the compound `NC1(C(=O)O)CC=C(P(=O)(O)O)C1` (stereo unspecified), the values for the EC50 in [7], in experiment [9] and in experiment [10] were ~30 µM, 17 µM and > 300 µM, respectively. Moreover, the IC50 was > 300 µM in experiment [8], > 100 µM in experiment [4] and > 100 µM in experiment [5].

Regarding `N[C@@H](CCP(=O)(O)O)C(=O)O`, the midpoint of the response in [1], the EC50, lay at 0.5 µM.

Regarding `N[C@]1(C(=O)O)C[C@@H]1CP(=O)(O)O`, in experiment [1], the EC50 stood at 0.58 µM.

Turning to `N[C@@]1(C(=O)O)CC[C@H](P(=O)(O)O)C1`, in experiment [1], the EC50 was 86 µM.

In [1], `N[C@@]1(C(=O)O)CCC(P(=O)(O)O)C1` (single isomer, unassigned) showed a 50% effective concentration (EC50) of 27 µM.

In the case of `N[C@@H](COP(=O)(O)O)C(=O)O` [DEXFOSFOSERINE], the EC50 in [1] was found to be 1 µM.
